PTEN del growth – growth suppression of PTEN-null HCT116, primary screen, cell-based, CellTiter-Glo. HCT116 PTEN-null viability, 60 h; active compounds read low. viability, % at 10 µM. 140,000 compounds, 1.2% hits;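 active means viability at or below a set limit, 4 SD under the median of all tested compounds, cut at about 3.7% in these data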;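 further: PTEN knockout HCT116 line with beta catenin targeted HCT116 as companion control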
SDO1 yeast rescue – growth rescue of sdo1-depleted yeast, primary screen, S. cerevisiae, bone marrow failure model; S. cerevisiae sdo1-depleted JHY4D growth rescue, OD600 30 h; active compounds read high; pdr5 snq2 efflux-pump mutant strain; 140,000 compounds, 0.21% hits; AID 817, 2007; z-score at 10 µM;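 active means z-score above 3 at both the 24 hr and the 30 hr optical density reads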;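 further: z-score against mean and SD of all compound wells on the same plate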
HCT116 bCat-KO – primary screen for growth suppressors in beta-catenin knockout HCT116 cells (colon tumor, human); HCT116 beta-catenin knockout viability, CellTiter-Glo, 60 h; active compounds read low; AID 818, 2007; viability, % at 10 µM; 140,000 compounds, 1.5% hits;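 active means viability at or under a set limit, the compound median less 4 SD, cut at about 6% in these data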;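 further: 0% = Hyamine 1622 control at 20 µM and 100% = untreated cell control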
Autophagy HCS – autophagy modulators in MEF cells, primary screen, imaging, high-content, MEF GFP-LC3. MEF GFP-LC3 puncta imaging; test concentration mostly 10 µM. 190,000 compounds, 0.98% hits. calls only at 10 µM (by protocol). AID 463193, 2010;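 active means percentage of spot-positive cells more than 3 SD above its plate mean, without a fluorescence outlier flag or 80% toxicity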;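 further: spot-positive cell cutoff set from DMSO-treated cells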
Dynein transport – inhibitors of GR-EGFP nuclear translocation, primary screen, dynein cargo transport inhibitor project, imaging, high-content, 3617.4 mouse cells | test concentration mostly 20 µM; stimulated with dexamethasone, 1 µM; active compounds read low | z-score, hits read low | 220,000 compounds, 0.47% hits | AID 1381, 2008;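 active means plate z-score of nuclear minus cytoplasmic receptor signal below a set negative limit, without overly bright fluorescence or cell loss, cut at about -3.5 in these data, passing the limit was not always enough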;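 further: z-score of nuclear minus cytoplasmic ring GR-EGFP intensity difference per well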
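Buffer or medium: tet-free, stripped-serum medium; Also added: dexamethasone, 1.0 µM final; Technique: high-content fluorescence imaging after fixation; Times: 48 h induction, 1 h compound, 30 min dex at 37 °C; Read-out: per-cell GR-EGFP intensity, nucleus versus surrounding cytoplasmic ring, well-averaged.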
Starred values were filed as active, the others as inactive; i = inactive; ? = inconclusive; . = no result shown; + = active, no number; [ ] = another dose, or the depositor's remark. Compounds with a hit are over-represented: about 2.2% of the library has one in this group of screens.

SMILES	PTEN del growth	SDO1 yeast rescue	HCT116 bCat-KO	Autophagy HCS	Dynein transport
O=C(Nc1ccc2nc(SCc3ccc(Cl)cc3)sc2c1)c1ccccc1C(=O)N1CCOCC1	23	-1.2	24	+	1.6
COc1ccc(C(=O)Oc2ccc(F)cc2C(=O)/C=C/c2ccc(OC)c(OC)c2)cc1	101	-1.4	98	i	-0.91
CCOC(=O)Cn1cc(/C=C/[N+](=O)[O-])c2ccccc21	.	.	.	i	0.078
Cc1c(Nc2cc(Cl)c3nonc3c2[N+](=O)[O-])c(=O)n(-c2ccccc2)n1C	.	.	.	+	-6*
C=CCn1c(SCCN2C(=O)c3ccccc3C2=O)nc2scc(-c3ccccc3)c2c1=O	93	-0.88	85	i	-0.091
Cc1ccccc1C(=O)N/N=C/c1ccc([N+](=O)[O-])s1	2.6*	-1.2	3.6*	i	0.73
COc1cccc(/C=N/Nc2nc3ccccc3n3cnnc23)c1O	6	-0.69	5.8*	i	-0.68
COc1ccc(CCNC(=O)COC(=O)c2cc(OC)c(OC)cc2OC)cc1OC	.	.	.	i	-0.92
COc1cccc(N/C(N)=N/c2nc(CSc3ccccn3)cc(=O)[nH]2)c1	.	.	.	+	0.93
O=C1C=CCC(/C=C/c2ccccc2)O1 (centres undefined)	4	-0.31	4.3*	i	-2.6
CCOC(=O)Cn1c(=NC(=O)c2sc3ccccc3c2Cl)sc2cc(S(N)(=O)=O)ccc21	2.8*	1.6	26	i	0.17
C=CCNC(=O)c1ccc(-n2cccc2)cc1	.	.	.	i	0.42
COc1cc(SC)ccc1C(=O)Nc1ncc(Cl)cc1Cl	.	.	.	+	3.6
NC(=O)c1ccc(NC(=O)COC(=O)c2c3c(nc4ccccc24)/C(=C\c2cccs2)CCC3)cc1	1.8*	0.63	1.8*	i	0.46
CCN(CC)CCOC(=O)c1ccc(N/C=C(/C#N)c2nc(-c3ccc4c(c3)OCO4)cs2)cc1	.	.	.	.	-0.62
CCN(CC)c1ccc2cc(-c3nnc(-c4ccc(Br)cc4)o3)c(=O)oc2c1	.	.	.	?	-5.7*
Cc1ccc(C)c(-n2nnnc2Sc2nnnn2-c2ccccc2)c1	1.8*	-1.1[12 µM]	2.0*	i	-3.2
O=C(NCc1cccc(C(F)(F)F)c1)C1CC(c2c(Cl)cccc2Cl)=NO1 (centres undefined)	34	-1.2	19	i	0.57
CCC(C)(C)n1nnnc1C(c1cc2ccc(OC)cc2[nH]c1=O)N1CCc2ccccc2C1 (centres undefined)	2.9*	-1.2	10	i	-0.91
O=C(Nc1ccc(Cl)cc1)C1CCCN(S(=O)(=O)c2cnc[nH]2)C1 (centres undefined)	93	0.28	102	i	-1.2
Cc1ccc2nc3cc([N+](=O)[O-])cc([N+](=O)[O-])c3cc2c1	.	.	.	+	-6.3*
CC(C)=CCN1CCN(Cc2ccc(Sc3nncn3C)o2)CC1CCO (centres undefined)	.	.	.	i	1.7
CC(=O)/C(=C\N(C)C)Sc1ccc(Cl)cc1	.	.	.	.	1.1
Cc1cc(C)cc(N=C2SC(CC(=O)Nc3ccccc3)C(=O)N2CCN2CCOCC2)c1 (centres undefined)	.	.	.	+	1.7
CC1(C(=O)N/N=C/c2ccc([N+](=O)[O-])o2)CC1(Br)Br (centres undefined)	2.5*	1.1	2.6*	i	-0.16
SMILES	PTEN del growth	SDO1 yeast rescue	HCT116 bCat-KO	Autophagy HCS	Dynein transport
CCC(C)(C)n1nnnc1C(c1cc2ccc(OC)cc2[nH]c1=O)N1CCc2ccccc21 (centres undefined)	41	-1.2	41	i	-0.99
Cn1c(=O)c2c(nc(NCc3cccnc3)n2Cc2ccccc2Cl)n(C)c1=O	.	.	.	i	-0.47
Cc1cc2nc(-c3ccc(SCC(=O)N4CCc5ccccc54)nc3)[nH]c2cc1C	1.0*	-1.8	0.8*	i	-0.99
COc1cccc(/C=N/Nc2ncnc(Cl)c2N)c1O	3.1*	-0.73	6	i	0.87
Cc1ccc(C=C2C(Cl)=C(Cl)C(Cl)=C2Cl)cc1	.	.	.	.	-6.2*
CCc1ccc2oc(-c3cc(N)cc(C)c3O)nc2c1	73	-1.6	64	+	-0.74
COc1ccc2c(c1)C(=O)[C@@H](O)[C@H](c1ccc(OC)c(Br)c1)O2	11	0.23	11	i	0.47
Cc1ccc(N2C(=O)C(F)(F)C2c2ccccc2)cc1 (centres undefined)	.	.	.	i	0.67
O=c1c2c(-c3ccccc3)csc2nc2c3ccccc3c(NCCN3CCOCC3)nn12	.	.	.	+	-3.3
O=S(=O)(Nc1cc(Sc2ncn[nH]2)c(O)c2ccccc12)c1ccccc1	.	.	.	i	-3.3
O=C(NC1CCCCCC1)C1CCN(S(=O)(=O)N2CCC3(CC2)OCCO3)CC1	97	0.01	98	+	-0.51
Cc1ccc(Cn2c(=O)sc3ccccc3c2=O)cc1	90	-0.3	88	i	-0.44
CCn1cc(C(=O)NC(C)C23CC4CC(CC(C4)C2)C3)cn1 (centres undefined)	103	0.04	98	i	-0.52
O=C1/C(=C/C=C/c2ccccc2)Oc2c1ccc(O)c2CN1CCN(CCO)CC1	.	.	.	.	-1.3
CC1CCN(c2c(NCc3ccc(C(=O)NCC4COc5ccccc5O4)cc3)c(=O)c2=O)CC1 (centres undefined)	.	.	.	i	-0.2
CCOC(=O)c1c(NC(=O)c2ccccc2Cl)sc2c1CCc1ccccc1-2	81	-1.9	76	i	-0.22
COc1ccccc1-c1nnc(Nc2nc3c(OC)cccc3s2)o1	8	1.5	5.1*	i	-1.2
CC(=O)/C(=N\Nc1ccc(C)cc1)Sc1nncn1C	89	0.35	88	+	2.8
Cc1cncn1CCc1nc2c3ccccc3nc(SCC(=O)Nc3cccc(Cl)c3)n2n1	1.0*	2.8	5.3*	i	0.57
CCOc1ccc(CNn2nnnc2N)cc1	105	0.85	96	i	-0.21
Cc1ccc(/C=C/C(=O)c2nc3ccccc3[nH]2)cc1	2.7*	-1.9	2.5*	i	-0.1
CN=C1S/C(=C\c2cccn2-c2cccc(Br)c2)C(=O)N1C	.	.	.	i	0.3
CC(=O)Nc1nc2ccccc2n1CCN1CCOCC1	105	-0.2	94	i	0.057
O=C(CCc1nc2ccccc2c(=O)[nH]1)NCc1ccccn1	.	.	.	i	-0.79
COc1ccc(CCN2CC(C(=O)Nc3cccc(C(C)=O)c3)CC2=O)cc1OC (centres undefined)	.	.	.	+	-0.24
O=C(CN1CCC(NC(=O)c2ccco2)CC1)Nc1cccc2ccccc12	87	-0.47	91	i	-0.31
Oc1ccc(F)c2cccnc12	.	.	.	i	-0.47
Cc1n[nH]c(C)c1N1C(=O)c2cccc3c(N4CCCCCC4)ccc(c23)C1=O	65	-1.1	74	+	-0.15
